Bioassay records as filed in PubChem BioAssay.
INS-1E GSIS act: GLuc luminescence reporter in INS-1E cells, primary screen for activators of glucose-dependent secretion of insulin | INS-1E GLuc reporter insulin secretion, 2-3 h | activation, % at 16.6 µM | 0.61% of 370,000 active | AID 743287, 2014;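 active = lowest replicate activation of at least 40%, so every replicate reaches that level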;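 note: 0% = median of neutral control wells and 100% = median of IBMX positive control wells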
rRNA inh HTS: reduced GFP signal of wild-type E. coli, primary screen, bacterial rRNA inhibitor project, GFP/RFP fluorescence, OD600, single point. E. coli WT GFP vs humanized-ribosome RFP mutants, 24 h; active compounds read low; DMSO median 0, no signal -100. GFP signal change (wild-type ribosome), % (test concentration not listed). 1.6% of 350,000 active. AID 720706, 2013;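 active = significant combined selectivity score with lowered wild-type GFP, culture density cut under 30%, mutant RFP and density less affected; inactive = any of these conditions unmet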
Cneo AK release: Cryptococcus neoformans cell lysis inducers, primary screen, AK release luminescence, single concentration; C. neoformans lysis, adenylate kinase release luminescence, 4 h; normalised: neutral wells 0, clomiphene wells 100; lysis activity, % at 15 µM; 0.2% of 360,000 active;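 active = mean lysis activity across replicates of at least 80%, whatever share of replicates individually reach that level; inactive = mean lysis activity below 80%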
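Assay system: Cryptococcus neoformans yeast cells / Dosing: single-point compound dose / Timing: 4 h at 37 °C static, read 1 h later / Measured by: luminescence of released adenylate kinase using an AK detection reagent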
Env fusion inh: inhibitors of HIV-1 Env-driven cell-cell fusion, primary screen, HeLa-JRFL effector, CEM21 target cells, luciferase | AID 651610, 2012 | 1.1% of 360,000 active | inhibition, % at 12.3 µM;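 active = mean replicate inhibition score of at least 50 and every replicate individually at or above 50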;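 note: 0% = plate neutral controls and 100% = maraviroc near 300 nM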
miR-122 sensor: miR-122 Renilla sensor signal increase in Huh7, primary screen, miR-122 inhibitor project, cell-based, single point, plate reader | Huh7 miR-122 Renilla luciferase sensor, 48 h; neutral wells = 0, positive control = 100 | activation (reporter increase), % at 12.5 µM | 0.3% of 340,000 active;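 active = mean replicate activation score at least 90 and every replicate individually at or above 90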;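 note: higher luciferase means less miR-122 activity so hits act as miR-122 inhibitors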
CFTR F508del cor: F508del CFTR correction, initial screen, CFBE line, single point | 0.36% of 350,000 active | activity (quench increase), % at 7.58 µM | CFBE cells, YFP halide quenching; stimulated with forskolin plus potentiator P3; % fluorescence drop versus neutral controls | AID 720511, 2013;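 active = mean added fluorescence quench of at least 8% versus neutral control, with both replicates also reaching 8%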;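 note: cells transiently co-express mutant CFTR-F508del with the halide-sensitive YFP; corrector assay measuring rescue of mutant channel to the surface after 24 h compound exposure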
* = called active by the depositor; x = no result shown; ! = not confirmed by another sample; [ ] = dose if it differs, or a comment. Only some compounds are listed: those with a hit (about 3.1% of all), similar ones and a draw of the others.

SMILES | INS-1E GSIS act | rRNA inh HTS | Cneo AK release | Env fusion inh | miR-122 sensor | CFTR F508del cor
CCNc1nc(NC(C)CC)nc(ON=C(C)C)n1 (centres undefined) | 55.7* | 6.7 | -0.7 | -6.1 | 0.8 | 0.6
COc1ccc(-c2cn(CC[C@@H]3CC[C@H](NC(=O)NC(C)C)[C@@H](CO)O3)nn2)cc1 | 8.2 | 2.0 | 1.9 | -16.8[16.7 µM] | x | 0.7
COc1ccccc1C(=O)Nc1ccc2c(c1)C(=O)N(C)C[C@@H](OC)[C@H](C)CN(C)[C@@H](C)CO2 | -0.9 | -3.1 | 111.9* | 2.4[16.7 µM] | x | 3.5
O=C(C[C@H]1C[C@@H]2c3cc(NC(=O)Nc4ccc(F)cc4)ccc3O[C@@H]2[C@@H](CO)O1)NCC1CC1 | 2.1 | -2.8 | -1.7 | 94.8*[16.7 µM] | 4.9[16.7 µM] | -0.7
COC(=O)C1=C(C)N(Cc2ccccc2C(F)(F)F)C(=NCc2ccc3c(c2)OCO3)NC1c1ccc(F)cc1 (centres undefined) | x | -45.6 | x | -17.4 | x | -2.8
COc1ccc(Cl)cc1S(=O)(=O)NCc1cccnc1 | 6.3 | x | 0.3 | -9.7 | 120.0* | x
O=[N+]([O-])c1ccc(/C=N/n2c(C3CCCCC3)n[nH]c2=S)cc1 | x | x | 1.7 | -14.4 | 5.5 | x
Fc1ccc2nc(C3CCN(Cc4nc(CC5CC5)no4)CC3)[nH]c2c1 | -3.8 | -3.6 | x | 11.9 | x | 8.6*
CCN(CC)S(=O)(=O)c1cccc(NC(=O)Nc2cccc(C(F)(F)F)c2)c1 | x | x | -2.3 | 118.5* | -22.8 | x
COCCNC(=O)[C@@]1(C)C=C[C@@H](Cc2ccccc2)N1C(=O)c1ccccc1 | -1.6 | -1.8 | 2.1 | -34.3 | -4.8 | -1.3
C[C@@H]1CN([C@H](C)CO)S(=O)(=O)c2ccc(-c3ccccc3)cc2O[C@@H]1CN(C)Cc1ccccc1 | -3.3 | -25.4 | x | 64.6*[16.7 µM] | 34.8[16.7 µM] | 0.3
Cc1noc(C)c1NC(=O)N(C)C[C@@H]1Oc2c(NS(=O)(=O)c3cccs3)cccc2C(=O)N([C@@H](C)CO)C[C@H]1C | 15.8 | 0.7 | 2.7 | x | 0.1[16.7 µM] | -0.8
O=C(c1cnccn1)N1CC(=O)N2[C@H](CO)[C@H](c3ccc(C#CCc4ccccc4)cc3)[C@H]2C1 | -4.3 | 0.0 | x | x | x | 0.9
O=C(O)[C@H](Cc1ccccc1)N1C(=O)c2c(Cl)c(Cl)c(Cl)c(Cl)c2C1=O | -20.4 | -39.2* | -0.7 | -6.3 | x | 0.2
C[C@H](CO)N1C[C@H](C)[C@H](CN(C)C(=O)[C@@H](Cc2ccccc2)N(C)C)OCc2ccccc2-c2ccccc2C1=O | 10.4 | -1.4 | 1.6 | 20.3[16.7 µM] | x | -1.8
S=c1[nH]nc(C2CCCCC2)n1/N=C/c1ccncc1 | 40.8 | 17.9 | x | 55.7* | x | 0.0
C/C=C/c1ccc([C@H]2[C@@H](CO)N(C(=O)Cc3cccnc3)[C@H]2CNC(C)=O)cc1 | 5.2 | 3.7 | -9.0 | x | -8.3[16.7 µM] | 4.0
O=C1[C@H]2[C@@H](c3ccc(Cl)cc3)N3C(=O)N(c4cccc(Cl)c4)C(=O)[C@@]3(Cc3ccccc3)[C@H]2C(=O)N1C1CCCCC1 | 3.7 | x | -1.7 | 96.8* | -8.0 | -0.6
Cc1ccc(NC(=O)c2cc3c(s2)CCC3)cc1S(=O)(=O)N1CCOCC1 | x | x | -1.3 | 58.3* | 47.8 | x
O=C(CCCN1C(=O)/C(=C/c2ccccc2Cl)SC1=S)N1CCCC1 | -8.0 | -39.8* | -4.7 | 3.8 | 2.0 | 0.3
COc1ccccc1CNC(=O)COC(=O)Cc1c[nH]c2ccccc12 | -3.7 | -3.6 | 0.6 | 3.4 | 2.6 | -3.0
C[C@@H]1CN([C@H](C)CO)S(=O)(=O)c2ccc(-c3ccncc3)cc2O[C@@H]1CN(C)CC1CC1 | 20.7 | 3.7 | -10.1 | -17.9[16.7 µM] | x | 1.6
CC(/C=C1\SC(=S)N(CC(=O)O)C1=O)=C\c1ccccc1 | 9.3 | 6.4 | x | 12.8 | x | -0.1
Cc1cc(Nc2cccc(C(F)(F)F)c2)cc(=O)n1-c1cccc(C(F)(F)F)c1 | -6.1 | -2.8 | x | 67.5* | x | -1.5
CNC[C@@H]1Oc2cc(C#CC3(O)CCCC3)ccc2S(=O)(=O)N([C@@H](C)CO)C[C@@H]1C | -3.6 | 3.2 | -3.0 | x | 9.9[16.7 µM] | -1.0
SMILES | INS-1E GSIS act | rRNA inh HTS | Cneo AK release | Env fusion inh | miR-122 sensor | CFTR F508del cor
CC(=O)N1CC2(C1)[C@H](c1ccc(-c3cccc(C#N)c3)cc1)[C@H](CO)N2CCC(F)(F)F | -6.8 | -4.9 | x | x | x | 3.3
COC(=O)C1=C(C)N(Cc2cccc(C(F)(F)F)c2)C(=NCc2ccc3c(c2)OCO3)NC1c1cccc(F)c1 (centres undefined) | 40.3* | -45.0 | x | 30.6 | x | 0.5
C[C@@H]1CCCCO[C@@H](CN(C)C(=O)c2ccccc2)[C@@H](C)CN([C@@H](C)CO)C(=O)c2cc(NS(=O)(=O)c3ccc(F)cc3)ccc2O1 | -3.5 | -1.4 | 57.4 | -22.2[16.7 µM] | -9.7[16.7 µM] | -0.1
O=C(N[C@H]1CC[C@H](CCNC(=O)C2CC2)O[C@H]1CO)c1ccccn1 | 7.1 | 1.3 | -1.5 | -19.8[16.7 µM] | x | -2.4
C=C1C(=O)O[C@@H]2C[C@@H](C)[C@@H]3C=CC(=O)[C@@]3(C)[C@@H](OC(C)=O)[C@H]12 | 37.1 | 0.6 | x | 129.5* | x | -2.4
COc1ccc(C)cc1NC(=O)CSc1nnc(CC(=O)Nc2cccc(C(F)(F)F)c2)n1C | 3.8 | x | -5.1 | 79.9* | 1.9 | x
COC(=O)c1cc(NC(=O)c2cc3ccccc3o2)cc(C(=O)OC)c1 | -8.9 | -22.7* | 3.5 | -14.4 | 1.7 | 1.2
C[C@@H]1CN([C@@H](C)CO)C(=O)Cc2cc(NC(=O)C3CCCCC3)ccc2O[C@H]1CN(C)Cc1ccc(Oc2ccccc2)cc1 | -12.5 | -3.1 | -0.4 | 33.7[16.7 µM] | -14.8[16.7 µM] | -4.3
COc1ccccc1-n1cc([C@@H]2C[C@H]3CN(c4ccccc4)C(=O)[C@]34CCCN24)cn1 | -23.8 | 6.0 | x | 58.6* | 36.8 | -3.8
O=C(N[C@H]1CC[C@H](CCNS(=O)(=O)c2ccc(Cl)cc2)O[C@@H]1CO)c1cccc(F)c1 | -5.9 | -25.2*! | 0.7 | 0.9[16.7 µM] | x | 1.6
O=C(O)Cn1c2ccccc2c2nc3ccccc3nc21 | x | x | -6.2 | x | x | x
CCCCN1C(=O)C(O)(CC(=O)c2c(C)n[nH]c2C)c2cc(Br)ccc21 (centres undefined) | -1.3 | -21.4* | x | -65.5 | 12.6 | x
COc1ccc(CNC(=O)N(C)C[C@H]2OCc3ccccc3-c3c(n(C)c4ccccc34)C(=O)N([C@@H](C)CO)C[C@@H]2C)cc1 | x | x | -0.4 | 58.0*[16.7 µM] | x | 0.6
COC(=O)c1c(C)oc(C)c1S(=O)(=O)NCC1CC1 | 2.4 | 15.1 | -6.1 | 6.2 | 96.6* | -0.2
COc1ccc2c(c1OC)C(=O)OC2Nc1ccccn1 (centres undefined) | x | x | 1.1 | x | -6.3 | x
O=C(COc1ccc(Cl)cc1)Nc1c(-c2cccs2)nc2ccccn12 | 16.1 | 12.4 | x | 18.2 | x | x
